Structures are written as SMILES. In brackets after ≈: the same amount, converted by molar mass.

For data set [1], the target named is Protein arginine N-methyltransferase 5 (Homo sapiens, UniProt O14744). The experiment in a line: Inhibition of PRMT5 (unknown origin) assessed as inhibition of symmetric dimethylation of arginine incubated for 3 days by fluorescence based cellular target engagement assay. Summed up: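 MCF-7 cells (4000/well, collagen-coated plates) in EMEM with 0.01 mg/mL insulin and 10% FBS; 10-point 1:3 titration from 10,000 nM; 3 days at 37 °C/5% CO2; fixed, permeabilized, anti-SDMA antibody, then Alexa488 anti-rabbit IgG plus Hoechst; nuclear fluorescence by high-content imaging versus DMSO; EC50 by four-parameter robust fit.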

Data set [2] has as its system Z-138. Description: Antiproliferative activity against human Z138 cells incubated for 10 days by cell titer-glo assay. The settings on record: Z-138, 240 h. The format is functional, cell-based.
Data set [3] is described as follows: Plasma clearance in rat. The format is ADME.
The nature of data set [4]: Unbound clearance in rat. The settings on record: in vivo. The format is ADME.
A short description of data set [5]: Unbound volume of distribution in rat. The format is ADME. To be noted: in vivo.
Data set [6] in a line: MRT in rat. The format is ADME. To be noted: in vivo.
A short description of data set [7]: Oral bioavailability in rat. To be noted: in vivo. The format is ADME, organism-based.
Data set [8] can be described thus: Solubility of the compound in […] at pH 2 at 200 uM incubated for 24 hrs by UV-vis detection based HPLC analysis. The format is physicochemical. Put shortly: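 10 mM DMSO stock added to 10 mM potassium phosphate buffer at pH 2 or pH 7, or FaSSIF pH 6.5, to 200 μM total; 24 h equilibration, filtration, then reverse-phase HPLC with UV–vis detection.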
A short description of data set [9]: Solubility of the compound in FaSSIF at pH 7 at 200 uM incubated for 24 hrs by UV-vis detection based HPLC analysis. The format is physicochemical.
Data set [10] in a line: Unbound clearance in dog. To be noted: in vivo. The format is ADME, Canis lupus familiaris.
A short description of data set [11]: Unbound volume of distribution in dog. The format is ADME, Canis lupus familiaris. The settings on record: in vivo.
Data set [12] can be described thus: MRT in dog. The format is ADME, Canis lupus familiaris. The settings on record: in vivo.
Data set [13] in a line: Oral bioavailability in dog. The settings on record: in vivo. The format is ADME, organism-based, Canis lupus familiaris.
The subject of data set [14] is Z-138. Description: Antitumor activity against human Z138 cells implanted in CB17.SCID mouse assessed as tumor growth inhibition at 60 mg/kg, po bid measured at 13 days relative to control. The format is functional. To be noted: Z-138, po, 312 h, time 13 day, read-out: TGI.
For data set [15], the system named is Z-138. The experiment in a line: Antitumor activity against human Z138 cells implanted in CB17.SCID mouse assessed as tumor growth inhibition at 30 mg/kg, po bid measured at 13 days relative to control. The format is functional. The settings on record: Z-138, po, 312 h, time 13 day, read-out: TGI.
For data set [16], the system named is Z-138. Description: Antitumor activity against human Z138 cells implanted in CB17.SCID mouse assessed as tumor growth inhibition at […] measured at 13 days relative to control. The format is functional. The settings on record: Z-138, po, 312 h, time 13 day, read-out: TGI.
For data set [17], the system named is Z-138. Description: Antitumor activity against human Z138 cells implanted in CB17.SCID mouse assessed as […] at 5 mg/kg, po bid measured at 13 days relative to control. The format is functional. To be noted: Z-138, po, 312 h, time 13 day, read-out: TGI. Summed up: (§1)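 Female CB17.SCID mice implanted subcutaneously with 5 × 10⁶ Z138 cells; dosing began at about 100 mm³, n = 10 per group; daily PO at 10, 30 or 60 mpk QD or 5 mpk BID in 0.5% methylcellulose; tumor volume (L × W²)/2 and body weight twice weekly; %TGI at day 13 from change in tumor volume versus vehicle.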

Data set [18] is described as follows: Toxicity in CB17.SCID mouse implanted with human Z138 cells assessed as body weight change at 10 to 60 mg/kg, po bid measured up, to 14 days relative to control. The format is organism-based. The settings on record: in vivo, 336 h, in the assay text read “po qd” for “po bid”, dose 10-60 mg/kg, time 14 day. Put shortly: as §1
Data set [19] addresses CYP3A4 (Homo sapiens, UniProt P08684). Description: Ratio of IC50 for time dependent inhibition of CYP3A4 (unknown origin) in absence of NADPH to IC50 for time dependent inhibition of CYP3A4 (unknown origin) in presence of NADPH. To be noted: read-out: Ratio IC50.

Sequence of Protein arginine N-methyltransferase 5 (O14744 whole entry): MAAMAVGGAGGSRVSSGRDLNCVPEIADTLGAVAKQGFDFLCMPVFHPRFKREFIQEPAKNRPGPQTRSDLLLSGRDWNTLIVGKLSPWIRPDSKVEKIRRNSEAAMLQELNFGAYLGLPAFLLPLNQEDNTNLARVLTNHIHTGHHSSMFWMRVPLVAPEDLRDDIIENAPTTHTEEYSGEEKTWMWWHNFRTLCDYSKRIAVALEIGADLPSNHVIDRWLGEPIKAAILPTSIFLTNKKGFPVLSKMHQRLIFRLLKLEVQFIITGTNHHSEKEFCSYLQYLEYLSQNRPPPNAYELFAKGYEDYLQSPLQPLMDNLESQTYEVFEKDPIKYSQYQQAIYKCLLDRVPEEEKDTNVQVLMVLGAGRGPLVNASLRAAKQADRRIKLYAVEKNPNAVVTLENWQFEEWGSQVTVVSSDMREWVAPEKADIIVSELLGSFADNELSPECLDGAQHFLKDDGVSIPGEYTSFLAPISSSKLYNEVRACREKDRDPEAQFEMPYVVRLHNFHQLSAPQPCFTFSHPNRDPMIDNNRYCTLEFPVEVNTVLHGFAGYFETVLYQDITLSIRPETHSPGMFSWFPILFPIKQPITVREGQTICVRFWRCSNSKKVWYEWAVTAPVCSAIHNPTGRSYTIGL
Sequence of CYP3A4 (P08684 whole entry): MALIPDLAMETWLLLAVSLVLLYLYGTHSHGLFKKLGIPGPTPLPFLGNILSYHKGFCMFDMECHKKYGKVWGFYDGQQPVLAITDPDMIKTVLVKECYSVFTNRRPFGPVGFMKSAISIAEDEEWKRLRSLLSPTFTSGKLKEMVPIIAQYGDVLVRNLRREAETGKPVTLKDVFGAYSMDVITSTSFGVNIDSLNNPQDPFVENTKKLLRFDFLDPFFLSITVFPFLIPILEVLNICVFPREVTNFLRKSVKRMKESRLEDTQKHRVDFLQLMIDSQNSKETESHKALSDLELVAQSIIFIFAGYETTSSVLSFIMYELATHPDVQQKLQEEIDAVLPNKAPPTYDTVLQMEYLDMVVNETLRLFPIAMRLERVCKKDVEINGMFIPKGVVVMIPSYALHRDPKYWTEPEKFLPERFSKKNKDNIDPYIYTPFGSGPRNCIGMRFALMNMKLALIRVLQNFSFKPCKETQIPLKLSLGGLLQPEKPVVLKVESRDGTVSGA

As to `Nc1nc2cc(C[C@@H]3CC[C@@]4(O)[C@@H]3C[C@@H](n3cc(F)c5c(N)ncnc53)[C@@H]4O)cc(F)c2cc1F`, the EC50 in data set [1] was 0.84 nM; in data set [2], 5.8 nM. The clearance in [3] was found to be 14 mL/min/kg. Besides, the CL free came out at 368 mL/min/kg in data set [4] and 72 mL/min/kg in data set [10]. Moreover, the Vdu in [5] came to 54 L/kg; in data set [11], 43 L/kg. The MRT in data set [6] amounted to 2.5 h; in data set [12], 9.9 h. The bioavailability in data set [7] stood at 24%; in data set [13], 45%. Besides, the solubility at 24 h, 200 µM is 190 µM (≈ 92.1 µg/mL) in data set [8] and 25 µM (≈ 12.1 µg/mL) in [9].

In the case of `Cc1ncnc2c1ccn2[C@@H]1O[C@@H]2[C@@H](Oc3ccc4cc(Br)c(N)nc4c3)CC[C@]2(O)[C@H]1O`, the concentration for a half-maximal effect (EC50) in [1] is 4.7 nM; in data set [2], 17 nM. The clearance in data set [3] is 4 mL/min/kg. Also, the CL free in data set [4] was 1444 mL/min/kg; in [10], 329 mL/min/kg. In addition, the results for the Vdu in data set [5] and in [11] were 139 L/kg and 93 L/kg, respectively. Also, the MRT in data set [6] was determined as 1.6 h; in data set [12], 4.6 h. Further, the bioavailability turned out to be 42% in data set [7] and 44% in data set [13]. Besides, the solubility at 24 h, 200 µM in [8] was 161 µM (≈ 82.5 µg/mL); in [9], less than 1 µM. The inhibition in vivo at 60 mg/kg in data set [14] stood at 71%. Moreover, the inhibition in vivo at 30 mg/kg in data set [15] is 76%. For the same molecule, the inhibition in vivo in data set [16] is 45%. Moreover, in data set [17], the inhibition in vivo at 5 mg/kg amounted to 33%. Moreover, the Activity entry in [18] is given as “Non-Toxic”. For the same molecule, the IC50 shift in data set [19] was greater than 2.4.

For `Cc1ncnc2c1ccn2[C@@H]1O[C@@H]2[C@@H](Oc3ccc4cc(Cl)c(N)nc4c3)CC[C@]2(O)[C@H]1O`, the EC50 came out at 4 nM in data set [1] and 24 nM in data set [2]. The same molecule displayed a clearance in data set [3] of 8 mL/min/kg. In data set [4], this molecule showed a CL free of 710 mL/min/kg. Besides, in data set [5], the Vdu was found to be 59 L/kg. The mean residence time MRT in data set [6] was determined as 1.4 h. For the same molecule, the bioavailability in data set [7] stood at 71%. In addition, the solubility at 24 h, 200 µM amounted to 160 µM (≈ 74.9 µg/mL) in [8] and 2 µM (≈ 0.936 µg/mL) in data set [9].

Regarding `Cc1ncnc2c1ccn2[C@@H]1O[C@@H]2[C@H](Cc3ccc4cc(Cl)c(N)nc4c3)CC[C@]2(O)[C@H]1O`, the figures for the EC50 in data set [1] and in data set [2] were 2.5 nM and 6.9 nM, respectively. In [3], this molecule showed a clearance of 24 mL/min/kg. Besides, the CL free in data set [4] worked out at 667 mL/min/kg. In data set [5], the Vdu was 43 L/kg. In [6], the mean residence time MRT was 1.1 h. In [7], this molecule had a bioavailability of 41%. Moreover, the solubility at 24 h, 200 µM in data set [8] was determined as 148 µM (≈ 69 µg/mL); in data set [9], 29 µM (≈ 13.5 µg/mL).

Turning to `Nc1nc2cc(O[C@H]3CC[C@@]4(O)[C@@H]3O[C@@H](n3ccc5c(N)ncnc53)[C@@H]4O)ccc2cc1Cl`, the 50% effective concentration (EC50) in data set [1] turned out to be 1.2 nM; in data set [2], 7.5 nM. In addition, the clearance in data set [3] turned out to be 22 mL/min/kg. The same molecule displayed a CL free in data set [4] of 412 mL/min/kg. For the same molecule, in [5], the Vdu came to 34 L/kg. Also, in data set [6], the MRT worked out at 1.4 h. For the same molecule, the bioavailability in data set [7] is 2%. The solubility at 24 h, 200 µM is 158 µM (≈ 74.1 µg/mL) in data set [8] and less than 1 µM in data set [9].

With `CNc1ncnc2c1ccn2[C@@H]1O[C@@H]2[C@@H](Oc3ccc4cc(Br)c(N)nc4c3)CC[C@]2(O)[C@H]1O`, the EC50 in data set [1] came out at 5.3 nM; in [2], 23 nM. Besides, in data set [3], the clearance was 12 mL/min/kg. In addition, the CL free in data set [4] was found to be 3143 mL/min/kg. In addition, the Vdu in [5] is 222 L/kg. The molecule also displayed a mean residence time (MRT) in data set [6] of 1.2 h. In [7], this molecule came in with a bioavailability of 68%. Also, the solubility at 24 h, 200 µM is 163 µM (≈ 86 µg/mL) in data set [8] and 14 µM (≈ 7.38 µg/mL) in data set [9].

In the case of `Cc1ncnc2c1ccn2[C@@H]1C[C@@H]2[C@H](Cc3ccc4cc(F)c(N)nc4c3)CC[C@]2(O)[C@H]1O`, the EC50 in data set [1] amounted to 0.89 nM; in data set [2], 3.5 nM. In data set [3], the clearance stood at 24 mL/min/kg. Besides, the CL free in data set [4] turned out to be 374 mL/min/kg. Besides, in [5], the Vdu turned out to be 33 L/kg. The molecule further displayed an MRT in data set [6] of 1.3 h. For the same molecule, the bioavailability in data set [7] came to 77%. The solubility at 24 h, 200 µM in data set [8] turned out to be 157 µM (≈ 70.3 µg/mL); in data set [9], 94 µM (≈ 42.1 µg/mL).

Regarding `Nc1nc2cc(C[C@@H]3CC[C@@]4(O)[C@@H]3O[C@@H](n3ccc5c(N)ncnc53)[C@@H]4O)ccc2cc1F`, the values for the EC50 in data set [1] and in data set [2] were 2.3 nM and 8.3 nM, respectively. The clearance in data set [3] came out at 18 mL/min/kg. This molecule registered a CL free in data set [4] of 1029 mL/min/kg. Besides, in data set [5], the Vdu came out at 111 L/kg. Moreover, the MRT in data set [6] was 1.3 h. Moreover, in data set [7], the bioavailability amounted to 28%. Besides, the solubility at 24 h, 200 µM in data set [8] amounted to 163 µM (≈ 73.4 µg/mL); in data set [9], 142 µM (≈ 64 µg/mL).

Consider `Cc1cn([C@@H]2C[C@@H]3[C@H](Cc4ccc5cc(F)c(N)nc5c4)CC[C@]3(O)[C@H]2O)c2ncnc(N)c12`, for which the figures for the EC50 in data set [1] and in data set [2] were 0.97 nM and 3.7 nM, respectively. This molecule gave a clearance in [3] of 38 mL/min/kg. For the same molecule, the CL free in data set [4] was 788 mL/min/kg. The same molecule came in with a Vdu in data set [5] of 50 L/kg. The MRT in data set [6] came to 1.1 h. This molecule had a bioavailability in [7] of 10%. The solubility at 24 h, 200 µM in data set [8] was determined as 146 µM (≈ 67.5 µg/mL); in data set [9], 66 µM (≈ 30.5 µg/mL).

As to `Cc1ncnc2c1ccn2[C@@H]1C[C@@H]2[C@H](Cc3ccc4cc(Br)c(N)nc4c3)CC[C@]2(O)[C@H]1O`, the 50% effective concentration (EC50) in data set [1] amounted to 1.1 nM; in [2] it was 1.6 nM. This molecule showed a clearance in [3] of 13 mL/min/kg. Besides, the CL free in [4] worked out at 835 mL/min/kg. In addition, the Vdu in data set [5] turned out to be 143 L/kg. In addition, in data set [6], the mean residence time (MRT) stood at 1.5 h. Moreover, in data set [7], the bioavailability was found to be 74%. For the same molecule, the solubility at 24 h, 200 µM in [8] was 199 µM (≈ 101 µg/mL); in data set [9], 14 µM (≈ 7.12 µg/mL).

As to `Cc1nc(N)c2ccn([C@@H]3O[C@@H]4[C@H](Cc5ccc6cc(Br)c(N)nc6c5)CC[C@]4(O)[C@H]3O)c2n1`, the EC50 in data set [1] was determined as 3.2 nM; in data set [2], 6.4 nM. In data set [3], this molecule came in with a clearance of 31 mL/min/kg. Further, the CL free in data set [4] was determined as 1337 mL/min/kg. The same molecule yielded a Vdu in data set [5] of 116 L/kg. Further, the MRT in data set [6] came out at 1.5 h. Further, the bioavailability in data set [7] turned out to be 11%. In addition, the results for the solubility at 24 h, 200 µM in data set [8] and in data set [9] were 151 µM (≈ 79.3 µg/mL) and 21 µM (≈ 11 µg/mL), respectively.

The record behind these values is ChEMBL document CHEMBL4808168, “The Discovery of Two Novel Classes of 5,5-Bicyclic Nucleoside-Derived PRMT5 Inhibitors for the Treatment of Cancer” (J Med Chem, 2021).
